Measurements of several laboratories.
Target: Serine/threonine-protein kinase PAK 2 (PAK2, Homo sapiens, UniProt Q13177)

Compound | test | setting | remaining binding [%]
Cc1cnn2ncc(-c3ccnc(N(C)C)n3)c2c1 | binding | 1 µM | 96
O=C(NCCCN1CCOCC1)c1ccc(Nc2nccc(-c3cc4ccccc4s3)n2)cc1 | binding, competition with immobilised ligand | 1 µM | 100
COc1cnc(Nc2cccc(S(N)(=O)=O)c2)nc1N1CCN(c2ccccc2)C(=O)C1 | binding, competition with immobilised ligand | 1 µM | 83
CCN1CCN(Cc2ccc(C(=O)Nc3ccc(C)c(Oc4ccc5c(c4)CC(=O)N5)c3)cc2C(F)(F)F)CC1 | binding, competition with immobilised ligand | 1 µM | 100
N[C@H]1CCN(c2nccc(-c3cnn4ncccc34)n2)C1 | binding | 1 µM | 87
Nc1ncc2c(n1)-c1c([nH]c3ccc(C#CC4CC4)cc13)CCCC2 | binding, competition with immobilised ligand | 1 µM | 33
C[C@@H]1CCN(c2nccc(-c3cnn4ncccc34)n2)C1 | binding | 1 µM | 99
O=C(Nc1c[nH]nc1C(=O)NC1CCNCC1)c1cc(F)cc(F)c1 | binding, competition with immobilised ligand | 1 µM | 100
COc1ncc2cc3ccccc3nc2c1C#N | cell-free assay, competition with immobilised ligand | 5 µM | 85
c1cncc(-c2cccc(Nc3nccc(NC4CCCCC4)n3)c2)c1 | binding, competition with immobilised ligand | 10 µM | 56
CNCc1ccccc1-c1csc([C@@H](C)Nc2nc(C)nc3cc(OC)c(OC)cc23)c1 | cell-free assay, competition with immobilised ligand | 1 µM | 88
O=C(NCCCN1CCOCC1)c1ccc(Nc2ncc(Cl)c(-c3ccc(Cl)s3)n2)cc1 | binding, competition with immobilised ligand | 1 µM | 90
C[C@@H](c1cccc(C#N)c1)n1cc(Cl)cc(C(N)=O)c1=N | cell-free assay, competition with immobilised ligand | 1 µM | 96
CN(C)c1nccc(-c2cnn3ncccc23)n1 | binding | 1 µM | 64
COc1cc(-c2cn(C3CCc4c(F)cccc4N(CC(F)(F)F)C3=O)nn2)ccc1-n1cnc(C)c1 (stereo not drawn) | cell-free assay, competition with immobilised ligand | 1 µM | 91
CC(C)(C)c1ccc(-c2nc(CBr)nn2-c2cccc(O)c2)cc1 | cell-free assay, competition with immobilised ligand | 10 µM | 100
CCS(=O)(=O)c1cc2cc(C[C@@](O)(CC(C)(C)c3ccc(F)cc3C(N)=O)C(F)(F)F)[nH]c2cn1 | cell-free assay, competition with immobilised ligand | 1 µM | 94
CN(C)c1nccc(-c2cnc3ncccn23)n1 | binding | 1 µM | 100
Cc1c(C(=O)O)cc(-c2ccc(C3CCNCC3)cc2)c2ccc(-c3ccc(C(F)(F)F)cc3)cc12 | cell-free assay, competition with immobilised ligand | 1 µM | 100
C[C@@H]1CN(c2ccc3ncc(-c4ccc5[nH]nc(C6CC6)c5c4)n3n2)C[C@H](C)O1 | binding, competition with immobilised ligand | 0.5 µM | 55
C[C@@]1(Cc2ccc(C#N)cc2)C(=O)N(c2cc(Cl)cc(Cl)c2)c2ncc(C(=O)NC3(c4nc(C5CCC5)no4)CC3)n21 | cell-free assay, competition with immobilised ligand | 1 µM | 64
O=C(c1ccc(Nc2ncc(Cl)c(-c3cc4ccccc4s3)n2)cc1)N1CCC(N2CCCC2)CC1 | binding, competition with immobilised ligand | 1 µM | 59
CC1CCCN1c1nccc(-c2cnn3ncccc23)n1 (stereo not drawn) | binding | 1 µM | 100
CN(C)CC#Cc1ccc(OCCCc2sc(N3CCc4cccc(C(=O)Nc5nc6ccccc6s5)c4C3)nc2C(=O)O)c(F)c1 | cell-free assay, competition with immobilised ligand | 1 µM | 93
